Data as given in ChEMBL document CHEMBL4138044, “Withaferin A induces cell death and differentiation in multiple myeloma cancer stem cells” (Medchemcomm, 2017).

Tests used:
[1] = tested on: Multiple myeloma cancer stem cell; assay: Antiproliferative activity against human multiple myeloma cancer stem cells after 72 hrs by MTT assay; assay type: functional, cell-based
Method in brief: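 MM-CSCs plated at 5000 cells/well and allowed to adhere 24 h, then exposed to 0–10 μM WFA for 72 h. MTT added for 2 h. Growth taken as absorbance relative to vehicle-control wells ×100. IC50 fitted from at least five concentrations; mean of three independent experiments ± SEM.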

[2] = Antiproliferative activity against human […] cells after 72 hrs by XTT assay; assay type: functional, cell-based
Method in brief: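 RPMI 8226 cells in RPMI 1640 with 10% FBS, plated at 15 000 cells/well and treated immediately with 0–10 μM WFA for 72 h. XTT added for 4 h. Growth as absorbance relative to vehicle control ×100. IC50 fitted from at least five concentrations; mean of three independent experiments ± SEM.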

IC50 [1]: > 100000 nM
SMILES: C[C@@H]1C[C@H]2[C@@H]3CCC4=CC(=O)C=C[C@]4(C)[C@@]3(F)[C@@H](O)C[C@]2(C)[C@@]1(O)C(=O)CO [DEXAMETHASONE]
IC50 [2]: 7.8 nM
